Measurements from ChEMBL document CHEMBL1122839, “Synthesis and antidiarrheal activity of N-(aminoiminomethyl)-1H-pyrrole-1-acetamides related to guanfacine” (1985).
Values joined by “and” are separate entries in the source; they are usually repeats but may differ in a detail not shown here. Identical values can stand only once. Active and inactive are the calls of the source. The rule behind the calls is not given here.

Columns and labels:
Rattus norvegicus [1] = experiment: Percent inhibition of caster oil induced diarrhea in rats at a dose of 30 mg/kg peroral administration after 6 hours; NS=Not significant; assay type: functional, organism-based; design: dose 30 mg/kg
Rattus norvegicus [2] = experiment: Percent inhibition of caster oil induced diarrhea in rats at a dose of 30 mg/kg peroral administration after 2 hours; assay type: functional; details: route oral
Rattus norvegicus [3] = experiment: Cardiovascular activity in normotensive rats after oral administration of 30 mg/kg after 6 hr; assay type: functional
How it was run: (§1)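 Female normotensive rats with left carotid artery cannulae placed under anaesthesia. The next day they received the test substance orally in 0.5% hydroxymethylcellulose/0.9% saline (10 mL/kg), or vehicle alone. Systolic blood pressure was measured from the cannula, and heart rate from the pressure-triggered tachometer, predose and at 1, 2, 4 and 6 h. Values are means; significance was judged against predose values.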

Rattus norvegicus [4] = experiment: Cardiovascular activity in normotensive rats at a dose of 30 mg/kg oral administration after 1 hr; assay type: functional; how it was run: as §1
Rattus norvegicus [5] = experiment: Cardiovascular activity in normotensive rats at a dose of 30 mg/kg oral administration after 2 hr; assay type: functional; how it was run: as §1
Rattus norvegicus [6] = experiment: Cardiovascular activity in normotensive rats after oral administration of 30 mg/kg after 4 hr; assay type: functional; how it was run: as §1
Rattus norvegicus [7] = experiment: Percent inhibition of caster oil induced diarrhea in rats at a dose of 10 mg/kg peroral administration after 6 hours; assay type: functional; details: for Inhibition: 10 mg/kg; for inhibition in vivo at 10 mg/kg: Rattus norvegicus, 6 h
Rattus norvegicus [8] = experiment: Percent inhibition of caster oil induced diarrhea in rats at a dose of 10 mg/kg peroral administration after 2 hours; assay type: functional; details: route oral
Rattus norvegicus [9] = experiment: Cardiovascular activity in normotensive rats at a dose of 30 mg/kg oral administration after 6 hr; assay type: functional; how it was run: as §1
Rattus norvegicus [10] = experiment: Cardiovascular activity in normotensive rats after oral administration of 30 mg/kg after 1 hr; assay type: functional
How it was run: (§2)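 Female normotensive rats with left carotid artery cannulae implanted under anaesthesia; dosed orally the next day in 0.5% hydroxymethylcellulose/0.9% saline (10 mL/kg) or vehicle alone. Systolic blood pressure taken by pressure transducer before dosing and at 1, 2, 4, 6 h; heart rate from tachometer triggered by pressure signal. Mean values; significance versus predose.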

Rattus norvegicus [11] = experiment: Cardiovascular activity in normotensive rats after oral administration of 30 mg/kg after 2 hr; assay type: functional; how it was run: as §1
Rattus norvegicus [12] = experiment: Cardiovascular activity in normotensive rats at a dose of 30 mg/kg oral administration after 4 hr; assay type: functional; how it was run: as §1
Rattus norvegicus [13] = experiment: Percent inhibition of caster oil induced diarrhea in rats at a dose of 30 mg/kg peroral administration after 6 hours; assay type: functional; details: for inhibition in vivo at 30 mg/kg: Rattus norvegicus, 6 h
Rattus norvegicus [14] = experiment: Percent inhibition of caster oil induced diarrhea in rats at a dose of 30 mg/kg peroral administration after 2 hours; NS=Not significant; assay type: functional, organism-based; design: dose 30 mg/kg
Rattus norvegicus [15] = experiment: Percent inhibition of caster oil induced diarrhea in rats at a dose of 1 mg/kg peroral administration after 2 hours; assay type: functional; details: route oral
Rattus norvegicus [16] = experiment: Percent inhibition of caster oil induced diarrhea in rats at a dose of 3 mg/kg peroral administration after 2 hours; assay type: functional; details: route oral
Rattus norvegicus [17] = experiment: The compound was tested for cardiovascular activity in normotensive rats after oral administration of 30 mg/kg after 1 hr; assay type: functional, Heart; how it was run: as §1
Rattus norvegicus [18] = experiment: Percent inhibition of caster oil induced diarrhea in rats at a dose of 3 mg/kg peroral administration after 6 hours; NS=Not significant; assay type: functional, organism-based; design: dose 3 mg/kg
Rattus norvegicus [19] = experiment: Percent inhibition of caster oil induced diarrhea in rats at a dose of 1 mg/kg peroral administration after 6 hours; NS=Not significant; assay type: functional, organism-based; design: dose 1 mg/kg
Rattus norvegicus [20] = experiment: Percent inhibition of caster oil induced diarrhea in rats at a dose of 3 mg/kg peroral administration after 6 hr; NS=Not significant; assay type: functional, organism-based; design: dose 3 mg/kg
Rattus norvegicus [21] = experiment: Percent inhibition of caster oil induced diarrhea in rats at a dose of 1 mg/kg peroral administration after 2 hours; NS=Not significant; assay type: functional, organism-based; design: dose 1 mg/kg
Rattus norvegicus [22] = experiment: Percent inhibition of caster oil induced diarrhea in rats at a dose of 1 mg/kg peroral administration after 6 hr; NS=Not significant; assay type: functional, organism-based; design: dose 1 mg/kg
Rattus norvegicus [23] = experiment: Percent inhibition of caster oil induced diarrhea in rats at a dose of 1 mg/kg peroral administration after 6 hr; assay type: functional; details: route oral
Rattus norvegicus [24] = experiment: Percent inhibition of caster oil induced diarrhea in rats at a dose of 1 mg/kg peroral administration after 2 hr; assay type: functional; details: route oral
Rattus norvegicus [25] = experiment: Percent inhibition of caster oil induced diarrhea in rats after 2 hours at 1 mg/kg of dose after peroral administration; NS=Not significant; assay type: functional, organism-based; design: dose 1 mg/kg
Rattus norvegicus [26] = experiment: Percent inhibition of caster oil induced diarrhea in rats after 6 hours at 3 mg/kg of dose after peroral administration; NS=Not significant; assay type: functional, organism-based; design: dose 3 mg/kg
Rattus norvegicus [27] = experiment: Percent inhibition of caster oil induced diarrhea in rats after 2 hours at 3 mg/kg of dose after peroral administration; assay type: functional; details: route oral
Rattus norvegicus [28] = experiment: Percent inhibition of caster oil induced diarrhea in rats after 6 hours at 1 mg/kg of dose after peroral administration; NS=Not significant; assay type: functional, organism-based; design: dose 1 mg/kg
Rattus norvegicus [29] = experiment: Percent inhibition of caster oil induced diarrhea in rats at a dose of 3 mg/kg peroral administration after 6 hr; assay type: functional; details: route oral
How it was run: (§3)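 Male rats housed singly on wide-mesh grids, food-deprived overnight, water free; groups of six dosed orally in 0.3% hydroxymethylcellulose/0.9% saline (10 mL/kg) or vehicle. Castor oil 1 mL orally 1 h later. Feces collected on preweighed papers and weighed at 2 and 6 h after castor oil; output expressed as percentage of vehicle group.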

Rattus norvegicus [30] = experiment: Cardiovascular activity in normotensive rats after oral administration of 30 mg/kg aof the compound after 1 hr; assay type: functional; how it was run: as §2
Rattus norvegicus [31] = experiment: Percent inhibition of caster oil induced diarrhea in rats at a dose of 3 mg/kg peroral administration after 2 hr; assay type: functional; details: route oral; how it was run: as §3

`CC1C=C[C@@H](C)N1CC(=O)NC1=NCCN1` (stereo partly specified) was tested, and the inhibition (Rattus norvegicus [1]) was “inactive” and the inhibition in vivo at 30 mg/kg (Rattus norvegicus [2]) was 35%.

For `C/N=C(\N)NC(=O)CN1C(C)C=C[C@H]1C` (stereo partly specified), the inhibition (Rattus norvegicus [1]) was “inactive” and the inhibition in vivo at 30 mg/kg (Rattus norvegicus [2]) was 88%.

Work on `Cc1ccc(C)n1CC(=O)N=C(N)N.Cl` yielded a Systolic blood pressure (Rattus norvegicus [3]) of 138 mmHg, a Heart rate (Rattus norvegicus [4]) of 175 beats min-1 and a Heart rate (Rattus norvegicus [5]) of 218 beats min-1. For the same compound, the Systolic blood pressure (Rattus norvegicus [6]) was 163 mmHg, the Inhibition (Rattus norvegicus [7]; route oral) was 75% and 97% and the inhibition in vivo at 30 mg/kg (Rattus norvegicus [2]) was 96%. It also gave an inhibition in vivo at 10 mg/kg (Rattus norvegicus [8]) of 100%, a Heart rate (Rattus norvegicus [9]) of 242 beats min-1 and a Systolic blood pressure (Rattus norvegicus [10]) of 193 mmHg. It also gave a Systolic blood pressure (Rattus norvegicus [11]) of 159 mmHg, a Heart rate (Rattus norvegicus [12]) of 218 beats min-1 and an inhibition in vivo at 30 mg/kg (Rattus norvegicus [13]; po) of 96%.

In the case of `CC1C=C[C@@H](C)N1C(=O)C(=O)N=C(N)N` (stereo partly specified), the inhibition (Rattus norvegicus [1]) is reported as “inactive” and the inhibition (Rattus norvegicus [14]) is reported as “inactive”.

For `CC1C=C[C@@H](C)N1C(C)C(=O)N=C(N)N` (stereo partly specified), the inhibition (Rattus norvegicus [1]) was “inactive” and the inhibition (Rattus norvegicus [14]) was “inactive”.

For `CC1C=C[C@@H](C)N1CCC(=O)N=C(N)N` (stereo partly specified), the inhibition (Rattus norvegicus [1]) was “inactive” and the inhibition (Rattus norvegicus [14]) was “inactive”.

For `CC1C=C[C@@H](C)N1CCN=C(N)N` (stereo partly specified), the inhibition (Rattus norvegicus [1]) was “inactive” and the inhibition (Rattus norvegicus [14]) was “inactive”.

In the case of `CC1CC[C@@H](C)N1CC(=O)N=C(N)N` (stereo partly specified), the inhibition (Rattus norvegicus [1]) is reported as “inactive” and the inhibition (Rattus norvegicus [14]) is reported as “inactive”.

`CC1C=C[C@@H](C)N1CC(=O)N=C(N)N.Cl.Cl` (stereo in doubt; 2) was tested, and the Heart rate (Rattus norvegicus [3]) was 443 beats min-1, the Systolic blood pressure (Rattus norvegicus [3]) was 134 mmHg and the Heart rate (Rattus norvegicus [6]) was 418 beats min-1. It also gave a Systolic blood pressure (Rattus norvegicus [6]) of 133 mmHg, an Inhibition (Rattus norvegicus [7]; route oral) of 86% and an inhibition in vivo at 30 mg/kg (Rattus norvegicus [2]) of 100%. It also gave an inhibition in vivo at 10 mg/kg (Rattus norvegicus [8]) of 100%, a Systolic blood pressure (Rattus norvegicus [10]) of 133 mmHg and an inhibition in vivo at 1 mg/kg (Rattus norvegicus [15]) of 92%. For the same compound, the inhibition in vivo at 3 mg/kg (Rattus norvegicus [16]) was 100%, the Heart rate (Rattus norvegicus [11]) was 373 beats min-1 and the Systolic blood pressure (Rattus norvegicus [11]) was 137 mmHg. The Heart rate (Rattus norvegicus [17]) was 395 beats min-1 and the inhibition in vivo at 30 mg/kg (Rattus norvegicus [13]; po) was 99%.

With `CC1C=C[C@@H](C)N1CC(=O)N=C(N)N` (stereo in doubt; 2) the inhibition (Rattus norvegicus [18]) was “Not siginificant” and the inhibition (Rattus norvegicus [19]) was “inactive”.

Work on `CC1C=C[C@@H](C)N1CC(=O)N=C(N)N.Cl.Cl` (stereo in doubt; 10) yielded an Inhibition (Rattus norvegicus [7]; route oral) of 52% and an inhibition in vivo at 3 mg/kg (Rattus norvegicus [16]) of 100%.

`CC1C=C[C@@H](C)N1CC(=O)N=C(N)N` (stereo in doubt; 10) was tested, and the inhibition (Rattus norvegicus [20]) was “inactive”, the inhibition (Rattus norvegicus [21]) was “inactive” and the inhibition (Rattus norvegicus [22]) was “inactive”.

`CC1C=C[C@@H](C)N1CC(=O)N=C(N)N.Cl.Cl` (stereo in doubt; 11) was tested, and the Inhibition (Rattus norvegicus [7]; route oral) was 45%, the inhibition in vivo at 1 mg/kg (Rattus norvegicus [23]) was 46% and the inhibition in vivo at 1 mg/kg (Rattus norvegicus [24]) was 100%. It also gave an Inhibition (Rattus norvegicus [13]; route oral, 30 mg/kg) of 100%.

With `CNC(=N)NC(=O)Nc1c(C)cccc1C` [LIDAMIDINE] the inhibition (Rattus norvegicus [25]) was “inactive”, the Heart rate (Rattus norvegicus [3]) was 298 beats min-1 and the Systolic blood pressure (Rattus norvegicus [3]) was 131 mmHg. The Heart rate (Rattus norvegicus [6]) was 261 beats min-1, the Systolic blood pressure (Rattus norvegicus [6]) was 126 mmHg and the inhibition in vivo at 10 mg/kg (Rattus norvegicus [7]; po) was 68%. The inhibition in vivo at 30 mg/kg (Rattus norvegicus [2]) was 100%, the inhibition in vivo at 10 mg/kg (Rattus norvegicus [8]) was 100% and the inhibition (Rattus norvegicus [26]) was “inactive”. It also gave a Heart rate (Rattus norvegicus [10]) of 263 beats min-1, a Systolic blood pressure (Rattus norvegicus [10]) of 123 mmHg and a Heart rate (Rattus norvegicus [11]) of 241 beats min-1. For the same compound, the Systolic blood pressure (Rattus norvegicus [11]) was 132 mmHg, the inhibition in vivo at 3 mg/kg (Rattus norvegicus [27]) was 100% and the inhibition (Rattus norvegicus [28]) was “inactive”. It also gave an inhibition in vivo at 30 mg/kg (Rattus norvegicus [13]; po) of 100%.

Compound `CN(C)C(=O)C(CCN1CCC(O)(c2ccc(Cl)cc2)CC1)(c1ccccc1)c1ccccc1` [LOPERAMIDE] has a Heart rate (Rattus norvegicus [3]) of 360 beats min-1, a Systolic blood pressure (Rattus norvegicus [3]) of 125 mmHg and a Heart rate (Rattus norvegicus [6]) of 324 beats min-1. It also gave a Systolic blood pressure (Rattus norvegicus [6]) of 124 mmHg, an inhibition in vivo at 10 mg/kg (Rattus norvegicus [7]; route oral) of 99% and an inhibition in vivo at 30 mg/kg (Rattus norvegicus [2]) of 98%. For the same compound, the inhibition in vivo at 10 mg/kg (Rattus norvegicus [8]) was 100%, the inhibition in vivo at 3 mg/kg (Rattus norvegicus [29]) was 77% and the Systolic blood pressure (Rattus norvegicus [30]) was 119 mmHg. The Heart rate (Rattus norvegicus [10]) was 278 beats min-1, the inhibition in vivo at 3 mg/kg (Rattus norvegicus [31]) was 96% and the Heart rate (Rattus norvegicus [11]) was 290 beats min-1. The Systolic blood pressure (Rattus norvegicus [11]) was 117 mmHg and the inhibition in vivo at 30 mg/kg (Rattus norvegicus [13]; route oral) was 97%.
